# In ChEMBL document CHEMBL1124864, “Synthesis and biological evaluation of new antimuscarinic compounds with amidine basic centers. A useful bioisosteric replacement of classical cationic heads” (J Med Chem, 1990):
# Organism: Cavia porcellus
# Experiment: In vitro functional studies in guinea pig ileum
# Settings: not given
row,Structure (SMILES),Kb
1,CCCC[N+]1(C)C2CC(OC(=O)C(CO)c3ccccc3)CC1C1OC12.[Br-] (centres undefined),56.3 nM
2,C[N+]1(C)C2CC(OC(=O)C(CO)c3ccccc3)CC1C1OC12 (centres undefined),0.17 nM
3,CC(=N)N1C2CC(OC(=O)C(CO)c3ccccc3)CC1C1OC12.Cl (centres undefined),1.55 nM
4,Cl.N=CN1C2CC(OC(=O)C(CO)c3ccccc3)CC1C1OC12 (centres undefined),1.68 nM
5,Cl.N=CN1C2CCC1CC(OC(=O)C(CO)c1ccccc1)C2 (centres undefined),0.72 nM
6,Cl.N=C(N)N1C2CC(OC(=O)C(CO)c3ccccc3)CC1C1OC12 (centres undefined),5.18 nM
7,CC(=N)N1C2CCC1CC(OC(=O)C(CO)c1ccccc1)C2.Cl (centres undefined),1.61 nM
8,Cl.N=C(N)N1C2CCC1CC(OC(=O)C(CO)c1ccccc1)C2 (centres undefined),1.92 nM
9,C[N+]1(C)[C@@H]2CC[C@H]1C[C@@H](OC(=O)C(CO)c1ccccc1)C2 (some centres undefined) [ATROPINE METHYLBROMIDE],0.71 nM
10,CN1[C@@H]2CC[C@H]1C[C@@H](OC(=O)C(CO)c1ccccc1)C2 (some centres undefined) [ATROPINE],3.16 nM
11,CN1[C@@H]2C[C@@H](OC(=O)[C@H](CO)c3ccccc3)C[C@H]1[C@@H]1O[C@@H]12 [SCOPOLAMINE],0.4 nM

# Test system: Rattus norvegicus
# Experiment: […] activity against carbachol-induced colonic spasms in rat (iv)
# Assay type: functional
# Settings: not given
# Method in brief: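 Compounds given iv 2 min before each spasmogen dose. Percent inhibition of pretreatment contractions; ED50 with 95% confidence limits from linear regression of log dose-response curves.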
row,Structure (SMILES),ED50
1,CCCC[N+]1(C)C2CC(OC(=O)C(CO)c3ccccc3)CC1C1OC12.[Br-] (centres undefined),52.9 µg/kg
2,CC(=N)N1C2CC(OC(=O)C(CO)c3ccccc3)CC1C1OC12.Cl (centres undefined),3.9 µg/kg
3,Cl.N=CN1C2CC(OC(=O)C(CO)c3ccccc3)CC1C1OC12 (centres undefined),6.1 µg/kg
4,Cl.N=CN1C2CCC1CC(OC(=O)C(CO)c1ccccc1)C2 (centres undefined),3.5 µg/kg
5,Cl.N=C(N)N1C2CC(OC(=O)C(CO)c3ccccc3)CC1C1OC12 (centres undefined),18.6 µg/kg
6,CC(=N)N1C2CCC1CC(OC(=O)C(CO)c1ccccc1)C2.Cl (centres undefined),3.3 µg/kg
7,Cl.N=C(N)N1C2CCC1CC(OC(=O)C(CO)c1ccccc1)C2 (centres undefined),9.8 µg/kg
8,CN1[C@@H]2CC[C@H]1C[C@@H](OC(=O)C(CO)c1ccccc1)C2 (some centres undefined) [ATROPINE],4.5 µg/kg
9,CN1[C@@H]2C[C@@H](OC(=O)[C@H](CO)c3ccccc3)C[C@H]1[C@@H]1O[C@@H]12 [SCOPOLAMINE],5.8 µg/kg

# Test system: Rattus norvegicus
# Experiment: In vivo activity against oxotremorine induced tremors in rat (iv)
# Settings: not given
row,Structure (SMILES),ED50
1,CCCC[N+]1(C)C2CC(OC(=O)C(CO)c3ccccc3)CC1C1OC12.[Br-] (centres undefined),> 3000 µg/kg
2,CC(=N)N1C2CC(OC(=O)C(CO)c3ccccc3)CC1C1OC12.Cl (centres undefined),1700 µg/kg
3,Cl.N=CN1C2CC(OC(=O)C(CO)c3ccccc3)CC1C1OC12 (centres undefined),1300 µg/kg
4,Cl.N=CN1C2CCC1CC(OC(=O)C(CO)c1ccccc1)C2 (centres undefined),> 10000 µg/kg
5,Cl.N=C(N)N1C2CC(OC(=O)C(CO)c3ccccc3)CC1C1OC12 (centres undefined),> 3000 µg/kg
6,CC(=N)N1C2CCC1CC(OC(=O)C(CO)c1ccccc1)C2.Cl (centres undefined),> 10000 µg/kg
7,Cl.N=C(N)N1C2CCC1CC(OC(=O)C(CO)c1ccccc1)C2 (centres undefined),> 3000 µg/kg
8,CN1[C@@H]2CC[C@H]1C[C@@H](OC(=O)C(CO)c1ccccc1)C2 (some centres undefined) [ATROPINE],453 µg/kg
9,CN1[C@@H]2C[C@@H](OC(=O)[C@H](CO)c3ccccc3)C[C@H]1[C@@H]1O[C@@H]12 [SCOPOLAMINE],11 µg/kg

# Target: T1, Muscarinic acetylcholine receptor M2 (Rattus norvegicus, UniProt P10980)
# T1 sequence (P10980 whole entry): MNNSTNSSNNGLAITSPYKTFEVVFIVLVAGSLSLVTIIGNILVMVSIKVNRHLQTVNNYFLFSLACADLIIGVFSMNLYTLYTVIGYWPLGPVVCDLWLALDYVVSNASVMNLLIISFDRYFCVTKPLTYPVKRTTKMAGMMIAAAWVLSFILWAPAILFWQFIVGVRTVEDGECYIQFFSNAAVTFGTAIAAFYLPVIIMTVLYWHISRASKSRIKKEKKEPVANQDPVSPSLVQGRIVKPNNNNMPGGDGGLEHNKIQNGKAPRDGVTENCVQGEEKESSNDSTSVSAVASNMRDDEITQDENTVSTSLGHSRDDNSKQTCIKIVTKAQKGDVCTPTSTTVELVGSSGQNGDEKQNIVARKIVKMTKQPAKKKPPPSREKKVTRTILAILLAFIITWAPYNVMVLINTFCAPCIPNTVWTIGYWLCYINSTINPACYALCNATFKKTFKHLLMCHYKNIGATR
# Experiment: In vitro receptor binding against Muscarinic acetylcholine receptor M2 in rat heart was determined using [3H]NMS
# Settings: not given
row,Structure (SMILES),Kd
1,CCCC[N+]1(C)C2CC(OC(=O)C(CO)c3ccccc3)CC1C1OC12.[Br-] (centres undefined),220 nM
2,CC(=N)N1C2CC(OC(=O)C(CO)c3ccccc3)CC1C1OC12.Cl (centres undefined),6.7 nM
3,Cl.N=CN1C2CC(OC(=O)C(CO)c3ccccc3)CC1C1OC12 (centres undefined),10 nM
4,Cl.N=CN1C2CCC1CC(OC(=O)C(CO)c1ccccc1)C2 (centres undefined),1.6 nM
5,Cl.N=C(N)N1C2CC(OC(=O)C(CO)c3ccccc3)CC1C1OC12 (centres undefined),23 nM
6,CC(=N)N1C2CCC1CC(OC(=O)C(CO)c1ccccc1)C2.Cl (centres undefined),10 nM
7,Cl.N=C(N)N1C2CCC1CC(OC(=O)C(CO)c1ccccc1)C2 (centres undefined),11 nM
8,C[N+]1(C)[C@@H]2CC[C@H]1C[C@@H](OC(=O)C(CO)c1ccccc1)C2 (some centres undefined) [ATROPINE METHYLBROMIDE],2.7 nM

# Target: Muscarinic acetylcholine receptor M3 (Rattus norvegicus, UniProt P08483)
# Experiment: In vitro receptor binding against Muscarinic acetylcholine receptor M3 in rat submandibular gland was determined using [3H]NMS
# Settings: not given
# Muscarinic acetylcholine receptor M3, sequence (P08483 whole entry): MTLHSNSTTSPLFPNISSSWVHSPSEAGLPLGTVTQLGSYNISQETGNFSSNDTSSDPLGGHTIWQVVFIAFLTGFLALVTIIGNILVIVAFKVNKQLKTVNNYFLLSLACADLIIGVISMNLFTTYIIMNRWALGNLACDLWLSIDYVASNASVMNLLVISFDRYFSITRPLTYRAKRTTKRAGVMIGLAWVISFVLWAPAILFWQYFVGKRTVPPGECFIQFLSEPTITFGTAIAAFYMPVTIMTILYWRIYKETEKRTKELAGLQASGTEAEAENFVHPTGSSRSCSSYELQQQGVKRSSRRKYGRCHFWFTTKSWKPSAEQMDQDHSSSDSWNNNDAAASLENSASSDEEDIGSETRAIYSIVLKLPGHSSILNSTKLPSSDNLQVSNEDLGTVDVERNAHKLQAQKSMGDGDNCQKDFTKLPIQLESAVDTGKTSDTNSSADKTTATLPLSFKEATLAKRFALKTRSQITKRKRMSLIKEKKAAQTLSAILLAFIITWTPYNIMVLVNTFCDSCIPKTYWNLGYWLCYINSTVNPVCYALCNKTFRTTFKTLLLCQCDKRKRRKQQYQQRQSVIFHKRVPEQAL
row,Structure (SMILES),Kd
1,CCCC[N+]1(C)C2CC(OC(=O)C(CO)c3ccccc3)CC1C1OC12.[Br-] (centres undefined),220 nM
2,CC(=N)N1C2CC(OC(=O)C(CO)c3ccccc3)CC1C1OC12.Cl (centres undefined),3.5 nM
3,Cl.N=CN1C2CC(OC(=O)C(CO)c3ccccc3)CC1C1OC12 (centres undefined),5 nM
4,Cl.N=CN1C2CCC1CC(OC(=O)C(CO)c1ccccc1)C2 (centres undefined),1.4 nM
5,Cl.N=C(N)N1C2CC(OC(=O)C(CO)c3ccccc3)CC1C1OC12 (centres undefined),4.5 nM
6,CC(=N)N1C2CCC1CC(OC(=O)C(CO)c1ccccc1)C2.Cl (centres undefined),3.1 nM
7,Cl.N=C(N)N1C2CCC1CC(OC(=O)C(CO)c1ccccc1)C2 (centres undefined),2.5 nM
8,C[N+]1(C)[C@@H]2CC[C@H]1C[C@@H](OC(=O)C(CO)c1ccccc1)C2 (some centres undefined) [ATROPINE METHYLBROMIDE],2.6 nM

# Test system: Rattus norvegicus
# Experiment: In vivo activity against oxotremorine induced salivation in rat (iv)
# Settings: not given
row,Structure (SMILES),ED50
1,CCCC[N+]1(C)C2CC(OC(=O)C(CO)c3ccccc3)CC1C1OC12.[Br-] (centres undefined),385 µg/kg
2,CC(=N)N1C2CC(OC(=O)C(CO)c3ccccc3)CC1C1OC12.Cl (centres undefined),4.1 µg/kg
3,Cl.N=CN1C2CC(OC(=O)C(CO)c3ccccc3)CC1C1OC12 (centres undefined),2.45 µg/kg
4,Cl.N=CN1C2CCC1CC(OC(=O)C(CO)c1ccccc1)C2 (centres undefined),3.9 µg/kg
5,Cl.N=C(N)N1C2CC(OC(=O)C(CO)c3ccccc3)CC1C1OC12 (centres undefined),18.8 µg/kg
6,CC(=N)N1C2CCC1CC(OC(=O)C(CO)c1ccccc1)C2.Cl (centres undefined),6.2 µg/kg
7,Cl.N=C(N)N1C2CCC1CC(OC(=O)C(CO)c1ccccc1)C2 (centres undefined),5.8 µg/kg
8,CN1[C@@H]2CC[C@H]1C[C@@H](OC(=O)C(CO)c1ccccc1)C2 (some centres undefined) [ATROPINE],8.6 µg/kg
9,CN1[C@@H]2C[C@@H](OC(=O)[C@H](CO)c3ccccc3)C[C@H]1[C@@H]1O[C@@H]12 [SCOPOLAMINE],2.6 µg/kg

# Test system: not listed separately
# Experiment: pKa value was determined
# Assay type: physicochemical
# Settings: not given
# Method in brief: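 Macroscopic pKa measured by potentiometric titration in water containing a few milliliters of methanol, with a glass electrode.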
row,Structure (SMILES),pKa
1,O=C(O[C@@H]1C[C@@H]2N[C@H](C1)[C@@H]1O[C@@H]12)[C@H](CO)c1ccccc1,7.09
2,CC(=N)N1C2CC(OC(=O)C(CO)c3ccccc3)CC1C1OC12.Cl (centres undefined),10.7
3,Cl.N=CN1C2CC(OC(=O)C(CO)c3ccccc3)CC1C1OC12 (centres undefined),9.78
4,Cl.N=CN1C2CCC1CC(OC(=O)C(CO)c1ccccc1)C2 (centres undefined),10.3
5,Cl.N=C(N)N1C2CC(OC(=O)C(CO)c3ccccc3)CC1C1OC12 (centres undefined),10.8
6,CC(=N)N1C2CCC1CC(OC(=O)C(CO)c1ccccc1)C2.Cl (centres undefined),10.9
7,Cl.N=C(N)N1C2CCC1CC(OC(=O)C(CO)c1ccccc1)C2 (centres undefined),11.6

# Target: T2, Muscarinic acetylcholine receptor M1 (Rattus norvegicus, UniProt P08482)
# T2 sequence (P08482 whole entry): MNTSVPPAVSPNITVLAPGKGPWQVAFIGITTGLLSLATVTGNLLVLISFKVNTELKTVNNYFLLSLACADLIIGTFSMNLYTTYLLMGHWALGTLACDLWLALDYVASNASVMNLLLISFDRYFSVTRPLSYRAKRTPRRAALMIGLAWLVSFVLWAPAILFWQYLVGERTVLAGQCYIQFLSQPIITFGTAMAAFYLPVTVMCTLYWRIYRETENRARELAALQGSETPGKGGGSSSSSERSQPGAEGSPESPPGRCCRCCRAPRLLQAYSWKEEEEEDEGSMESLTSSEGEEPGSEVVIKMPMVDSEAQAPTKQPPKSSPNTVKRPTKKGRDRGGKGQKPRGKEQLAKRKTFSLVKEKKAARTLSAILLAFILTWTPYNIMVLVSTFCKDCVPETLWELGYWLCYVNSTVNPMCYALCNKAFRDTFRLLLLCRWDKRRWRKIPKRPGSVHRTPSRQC
# Experiment: In vitro receptor binding against Muscarinic acetylcholine receptor M1 in rat cerebral cortex was determined using [3H]pirenzepine
# Assay type: tissue-based
# Settings: not given
# Method in brief: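 Rat cortex, heart or submandibular gland homogenates in Na+-Mg2+-HEPES pH 7.4, incubated 45 min at 30 °C with radioligand plus varying cold ligand. Separated by centrifugation, pellets washed and counted, in triplicate. KD from IC50 by nonlinear regression with Cheng–Prusoff correction; Hill slopes by linear regression.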
row,Structure (SMILES),Kd
1,CCCC[N+]1(C)C2CC(OC(=O)C(CO)c3ccccc3)CC1C1OC12.[Br-] (centres undefined),300 nM
2,CC(=N)N1C2CC(OC(=O)C(CO)c3ccccc3)CC1C1OC12.Cl (centres undefined),3.4 nM
3,Cl.N=CN1C2CC(OC(=O)C(CO)c3ccccc3)CC1C1OC12 (centres undefined),3.6 nM
4,Cl.N=CN1C2CCC1CC(OC(=O)C(CO)c1ccccc1)C2 (centres undefined),1.1 nM
5,Cl.N=C(N)N1C2CC(OC(=O)C(CO)c3ccccc3)CC1C1OC12 (centres undefined),7.5 nM
6,CC(=N)N1C2CCC1CC(OC(=O)C(CO)c1ccccc1)C2.Cl (centres undefined),2 nM
7,Cl.N=C(N)N1C2CCC1CC(OC(=O)C(CO)c1ccccc1)C2 (centres undefined),7 nM

# Organism: Cavia porcellus
# Experiment: In vitro functional studies in guinea pig left atrium
# Settings: Cardiac atrium
row,Structure (SMILES),Kb
1,CCCC[N+]1(C)C2CC(OC(=O)C(CO)c3ccccc3)CC1C1OC12.[Br-] (centres undefined),58.4 nM
2,C[N+]1(C)C2CC(OC(=O)C(CO)c3ccccc3)CC1C1OC12 (centres undefined),0.38 nM
3,CC(=N)N1C2CC(OC(=O)C(CO)c3ccccc3)CC1C1OC12.Cl (centres undefined),5.02 nM
4,Cl.N=CN1C2CC(OC(=O)C(CO)c3ccccc3)CC1C1OC12 (centres undefined),6.55 nM
5,Cl.N=CN1C2CCC1CC(OC(=O)C(CO)c1ccccc1)C2 (centres undefined),1.59 nM
6,Cl.N=C(N)N1C2CC(OC(=O)C(CO)c3ccccc3)CC1C1OC12 (centres undefined),16.4 nM
7,CC(=N)N1C2CCC1CC(OC(=O)C(CO)c1ccccc1)C2.Cl (centres undefined),3.17 nM
8,Cl.N=C(N)N1C2CCC1CC(OC(=O)C(CO)c1ccccc1)C2 (centres undefined),3.06 nM
9,C[N+]1(C)[C@@H]2CC[C@H]1C[C@@H](OC(=O)C(CO)c1ccccc1)C2 (some centres undefined) [ATROPINE METHYLBROMIDE],1.29 nM
10,CN1[C@@H]2CC[C@H]1C[C@@H](OC(=O)C(CO)c1ccccc1)C2 (some centres undefined) [ATROPINE],0.66 nM
11,CN1[C@@H]2C[C@@H](OC(=O)[C@H](CO)c3ccccc3)C[C@H]1[C@@H]1O[C@@H]12 [SCOPOLAMINE],0.17 nM
